Assay type in all cases: functional
Test [1] concerns Rattus norvegicus. Description: Ability to promote absorption of recombinant human growth hormone from the gastrointestinal tract in rats by using ELISA assay. (Compound dose 300 mg/kg, rhGH 6 mg/kg by OG administration). Summed up: (§1)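 Male Sprague-Dawley rats, 225-250 g, in groups of six or seven, with free access to water for 24 h beforehand. Ketamine 44 mg/kg plus thorazine 1.5 mg/kg given just before dosing. Aqueous delivery agent, adjusted to pH 7.2-7.8, with rhGH, given by oral gavage or intracolonic instillation. Serum rhGH measured by ELISA; peak concentration in ng/mL reported as mean ± SD.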
(In general: An ELISA detects its analyte on a solid surface through an enzyme-linked reagent.)

Test [2] relates to Rattus norvegicus. The test can be described thus: Ability to promote absorption of recombinant human growth hormone from the gastrointestinal tract in rats by using ELISA assay at a of dose 25 mg/kg, rhGH 1 mg/kg by IC administration. Summed up: as §1
Test [3] relates to Rattus norvegicus. Description: Ability to promote absorption of recombinant human growth hormone from the gastrointestinal tract in rats by using ELISA assay. (Compound dose 400 mg/kg, rhGH 6 mg/kg by OG administration). Summed up:
as §1

The test system of test [4] is Rattus norvegicus. Description: Ability to promote absorption of recombinant human growth hormone from gastrointestinal tract in rats by using ELISA assay at a of dose 25 mg/kg, rhGH 1 mg/kg by IC administration. Summed up: as §1
Test [5] deals with Rattus norvegicus. Description: Ability to promote absorption of recombinant human growth hormone from the gastrointestinal tract in rats by using ELISA assay. (Compound dose 200 mg/kg, rhGH 6 mg/kg by OG administration). The gist of the method: as §1
For test [6], the system named is Rattus norvegicus. Description: Ability to promote absorption of recombinant human growth hormone (rhGH) from the gastrointestinal tract in rats by using ELISA assay. (Compound at a of dose 250 mg/kg, rhGH 6 mg/kg by OG administration). The gist of the method: as §1
In test [7] the test system is Rattus norvegicus. The test can be described thus: Ability to promote absorption of recombinant human growth hormone from the gastrointestinal tract in rats by using ELISA assay. (Compound dose 500 mg/kg, rhGH 6 mg/kg by OG administration). The gist of the method:
as §1

The test system of test [8] is Rattus norvegicus. Description: Ability to promote absorption of recombinant human growth hormone from gastrointestinal tract in rats by using ELISA assay. (Compound dose 500 mg/kg, rhGH 6 mg/kg by OG administration). Summed up: as §1
The subject of test [9] is Rattus norvegicus. The test can be described thus: Ability to promote absorption of recombinant human growth hormone (rhGH) from the gastrointestinal tract in rats by using ELISA assay. (Compound dose 300 mg/kg, rhGH 6 mg/kg by OG administration). The gist of the method: as §1
Test [10] concerns Rattus norvegicus. Description: Ability to promote absorption of recombinant human growth hormone from the gastrointestinal tract in rats by using ELISA assay. (Compound dose 25 mg/kg, rhGH 6 mg/kg by OG administration). As to conditions: in the assay text read “rhGH 1 mg/kg by IC administration” for “rhGH 6 mg/kg by OG administration”. The gist of the method:
as §1

The text below walks through data of ChEMBL document CHEMBL1129357, “4-[4-[(2-Hydroxybenzoyl)amino]phenyl]butyric acid as a novel oral delivery agent for recombinant human growth hormone” (1996).

Turning to `CC(C(=O)Nc1ccc(CCCC(=O)O)cc1)c1ccccc1` (configuration not stated), the “Peak rhGH” value in test [1] came to 2.3 ng/mL.

In the case of `O=C(O)CCCc1ccc(NC(=O)c2ccccc2F)cc1`, the “Peak rhGH” value in [2] was found to be 20.8 ng/mL; in [1], 43.4 ng/mL.

In the case of `O=C(O)CCCc1ccc(NC(=O)c2ccc(-c3ccccc3)c(-c3ccccc3)c2)cc1`, the “Peak rhGH” value in [3] amounted to 28.2 ng/mL.

`O=C(O)CCCc1ccc(NC(=O)c2ccccc2[N+](=O)[O-])cc1`: the “Peak rhGH” value in [4] was 14.9 ng/mL.

As to `CC1CCC(C(=O)Nc2ccc(C(=O)O)cc2)CC1` (configuration not stated), in [3], the “Peak rhGH” value came to 0 ng/mL.

With `O=C(O)CCCc1ccc(NCc2ccccc2)cc1`, the “Peak rhGH” value in [5] was determined as 20.4 ng/mL.

`O=C(O)CCCc1ccc(NC(=O)C2CCCCCC2)cc1`: in test [3], the “Peak rhGH” value came out at 92.8 ng/mL.

Take `O=C(O)CCCc1ccc(NC(=O)/C=C/c2ccccc2F)cc1`: the “Peak rhGH” value in [4] was 7.7 ng/mL.

As for `O=C(O)CCCc1ccc(NS(=O)(=O)c2ccccc2)cc1`, the “Peak rhGH” value turned out to be 2.6 ng/mL in test [6] and 28 ng/mL in [7].

On to `COc1ccccc1/C=C/C(=O)Nc1ccc(CCC(=O)O)cc1`, for which the “Peak rhGH” value in [4] was 61.7 ng/mL.

On to `O=C(O)c1ccc(NC(=O)c2ccccc2O)cc1`, for which, in test [4], the “Peak rhGH” value was determined as 0 ng/mL.

Regarding `O=C(O)CCCc1ccc(NC(=O)CCCCc2ccccc2)cc1`, the “Peak rhGH” value in test [4] is 8.4 ng/mL.

`O=C(O)CCCc1ccc(NC(=O)CCc2ccccc2)cc1`: the “Peak rhGH” value in [1] worked out at 12.8 ng/mL.

As for `O=C(O)CCc1ccc(NC(=O)c2ccccc2O)cc1`, the “Peak rhGH” value in test [4] is 37.2 ng/mL.

Regarding `O=C(O)CCCc1ccc(NC(=O)c2ccccc2)cc1`, the “Peak rhGH” value was determined as 17.5 ng/mL in test [2], 21.7 ng/mL in test [8] and 5.4 ng/mL in test [9].

With `O=C(O)CCCc1ccc(NC(=O)c2cccc(-c3ccccc3)c2-c2ccccc2)cc1`, the “Peak rhGH” value in test [7] came out at 5.9 ng/mL.

`O=C(O)CCCc1ccc(NC(=O)c2ccc(-c3ccccc3)cc2)cc1`: the “Peak rhGH” value in test [7] was found to be 39.9 ng/mL.

Consider `CCC(C(=O)Nc1ccc(CCCC(=O)O)cc1)C1CCCCC1` (configuration not stated), for which the “Peak rhGH” value in test [3] was 0.5 ng/mL.

Consider `O=C(O)CCCc1ccc(NC(=O)c2ccccc2OC(F)(F)F)cc1`, for which the “Peak rhGH” value in [4] turned out to be 56.8 ng/mL.

With `O=C(O)CCCc1ccc(NC(=O)Cc2ccccc2)cc1`, the “Peak rhGH” value in [1] amounted to 8.1 ng/mL.

Consider `O=C(O)CCc1ccc(NC(=O)c2ccccc2[N+](=O)[O-])cc1`, for which the “Peak rhGH” value in test [4] came to 17.6 ng/mL.

`O=C(CCCC1CCCCC1)Nc1ccc(C(=O)O)cc1`: in test [7], the “Peak rhGH” value worked out at 29.3 ng/mL.

Regarding `CC1CCC(C(=O)Nc2ccc(CCCC(=O)O)cc2)CC1` (configuration not stated), the “Peak rhGH” value in test [3] amounted to 41.6 ng/mL.

With `O=C(O)CCCc1ccc(NC(=O)CCCC2CCCCC2)cc1`, the “Peak rhGH” value in test [4] was found to be 26 ng/mL.

Turning to `O=C(O)CCCc1ccc(NC(=O)c2ccc(F)cc2)cc1`, the “Peak rhGH” value in [1] came out at 2.8 ng/mL.

On to `O=C(O)/C=C/c1ccc(NC(=O)c2ccccc2)cc1`, for which, in test [3], the “Peak rhGH” value is 6.5 ng/mL.

Turning to `O=C(O)Cc1ccc(NS(=O)(=O)c2ccccc2)cc1`, in test [7], the “Peak rhGH” value turned out to be 0 ng/mL.

With `COc1ccccc1/C=C/C(=O)Nc1ccc(CCCC(=O)O)cc1`, in test [10], the “Peak rhGH” value is 32.9 ng/mL.

Turning to `O=C(Cc1ccccc1)Nc1ccc(C(=O)O)cc1`, the “Peak rhGH” value in [7] came to 0 ng/mL.

`O=C(O)CCCc1ccc(NC(=O)/C=C/c2ccccc2)cc1`: in [3], the “Peak rhGH” value stood at 49.7 ng/mL.

Consider `O=C(CCCc1ccccc1)Nc1ccc(C(=O)O)cc1`, for which the “Peak rhGH” value in [7] was determined as 11.9 ng/mL.

Take `O=C(CC1CCCCC1)Nc1ccc(C(=O)O)cc1`: the “Peak rhGH” value in [7] came out at 0 ng/mL.

As to `O=C(O)c1ccc(NS(=O)(=O)c2ccccc2)cc1`, the “Peak rhGH” value amounted to 0 ng/mL in test [4] and 13.7 ng/mL in test [7].

`COc1ccc(/C=C/C(=O)Nc2ccc(CCC(=O)O)cc2)cc1`: the “Peak rhGH” value in test [4] amounted to 5 ng/mL.

`O=C(O)CCCc1ccc(NC(=O)c2ccccc2C(=O)O)cc1`: the “Peak rhGH” value in test [4] worked out at 22.3 ng/mL.

Take `O=C(O)CCCc1ccc(NC(=O)c2ccc3c(c2)OCO3)cc1`: the “Peak rhGH” value in [4] turned out to be 0 ng/mL.

`Cc1cccc(C)c1C(=O)Nc1ccc(CCCC(=O)O)cc1`: in [4], the “Peak rhGH” value was 7.7 ng/mL.

`O=C(O)CCCc1ccc(NC(=O)c2ccccc2Cl)cc1`: the “Peak rhGH” value in test [2] amounted to 52.2 ng/mL.

`O=C(O)CCCc1ccc(NC(=O)c2c(O)cccc2O)cc1`: the “Peak rhGH” value in test [4] was 20.9 ng/mL.

Turning to `O=C(O)Cc1ccc(NC(=O)CC2CCCCC2)cc1`, the “Peak rhGH” value in test [1] was 15.7 ng/mL.

On to `O=C(O)CCCc1ccc(NC(=O)c2ccc(O)cc2O)cc1`, for which the “Peak rhGH” value in test [5] came out at 16.9 ng/mL.

As to `O=C(O)CCCc1ccc(NC(=O)C2CCCCC2C(=O)O)cc1` (configuration not stated), the “Peak rhGH” value in test [5] was 0 ng/mL.

As to `O=C(O)CCCc1ccc(NC(=O)CCC(=O)c2ccccc2)cc1`, in test [4], the “Peak rhGH” value is 0.6 ng/mL.

On to `COc1ccccc1/C=C/C(=O)Nc1ccc(C(=O)O)cc1`, for which the “Peak rhGH” value in test [2] came to 30.4 ng/mL.

In the case of `O=C(O)CCCc1ccc(NC(=O)/C=C/c2c(F)c(F)c(F)c(F)c2F)cc1`, the “Peak rhGH” value in [3] is 49.7 ng/mL.

As for `CC(C)Cc1ccc(CC(=O)Nc2ccc(CCCC(=O)O)cc2)cc1`, the “Peak rhGH” value in [5] is 7.8 ng/mL.

As for `COc1ccc(C(=O)Nc2ccc(CCCC(=O)O)cc2)cc1`, the “Peak rhGH” value in test [1] was found to be 0 ng/mL.

Regarding `O=C(O)CCCc1ccc(NC(=O)CCCc2ccccc2)cc1`, the “Peak rhGH” value in [1] was 17.9 ng/mL.

On to `O=C(O)CCCc1ccc(NC(=O)Cc2ccccc2O)cc1`, for which the “Peak rhGH” value in [1] is 0 ng/mL.

On to `O=C(CCc1ccccc1)Nc1ccc(C(=O)O)cc1`, for which, in test [7], the “Peak rhGH” value is 3.3 ng/mL.

Consider `Cc1ccccc1C(=O)Nc1ccc(CCCC(=O)O)cc1`, for which the “Peak rhGH” value in [2] turned out to be 9.08 ng/mL.

Regarding `Cc1ccccc1/C=C/C(=O)Nc1ccc(CCCC(=O)O)cc1`, the “Peak rhGH” value in [2] stood at 16.4 ng/mL.

Consider `O=C(O)CCCc1ccc(NC(=O)C2CCCCC2)cc1`, for which the “Peak rhGH” value in test [7] is 63.8 ng/mL.

As to `COc1ccccc1C(=O)Nc1ccc(CCCC(=O)O)cc1`, the “Peak rhGH” value in test [4] is 17.8 ng/mL.

`O=C(O)CCCc1ccc(NC(=O)c2ccccc2O)cc1`: the “Peak rhGH” value in test [2] turned out to be 64.7 ng/mL; in [1], 49.7 ng/mL.

On to `O=C(O)CCCc1ccc(NC(=O)c2cccc(C(F)(F)F)c2)cc1`, for which the “Peak rhGH” value in [2] was found to be 17.6 ng/mL.

`O=C(O)CCCc1ccc(NC(=O)C(O)C(O)c2ccccc2)cc1` (configuration not stated): the “Peak rhGH” value in test [4] was 2.5 ng/mL.

In the case of `O=C(O)Cc1ccc(NC(=O)c2ccccc2O)cc1`, the “Peak rhGH” value in [4] was 5.6 ng/mL.

Take `O=C(O)CCCc1ccc(NC(=O)Cc2ccccc2F)cc1`: the “Peak rhGH” value in test [4] worked out at 7.3 ng/mL.

With `O=C(O)Cc1ccc(NC(=O)Cc2ccccc2)cc1`, in test [1], the “Peak rhGH” value was found to be 9 ng/mL.

As to `O=C(O)CCCc1ccc(NC(=O)CC2CCCCC2)cc1`, in test [7], the “Peak rhGH” value stood at 24.2 ng/mL.

With `CN(C)c1cccc(C(=O)Nc2ccc(CCCC(=O)O)cc2)c1`, the “Peak rhGH” value in test [4] was found to be 50.7 ng/mL.

`O=C(O)c1ccc(NC(=O)c2ccc(F)cc2)cc1`: the entries for the “Peak rhGH” value in [4] and in test [1] were 2.2 ng/mL and 1 ng/mL, respectively.

`O=C(O)CCCc1ccc(NC(=O)c2cccc([N+](=O)[O-])c2)cc1`: the “Peak rhGH” value in [4] amounted to 33.5 ng/mL.

On to `COc1cccc(O)c1C(=O)Nc1ccc(CCC(=O)O)cc1`, for which the “Peak rhGH” value in test [4] is 9.3 ng/mL.

In the case of `O=C(O)CCCc1ccc(NC(=O)c2cccc(Cl)c2)cc1`, the “Peak rhGH” value in test [2] turned out to be 0 ng/mL.

For the molecule `O=C(O)Cc1ccc(NC(=O)CCc2ccccc2)cc1`, the “Peak rhGH” value in [1] was determined as 12.6 ng/mL.

Regarding `O=C(O)CCCc1ccc(NC(=O)CCOc2ccccc2)cc1`, the “Peak rhGH” value in test [4] is 44.1 ng/mL.

With `CCC(C(=O)Nc1ccc(CCCC(=O)O)cc1)c1ccccc1` (configuration not stated), in test [1], the “Peak rhGH” value worked out at 5.9 ng/mL.

Turning to `O=C(O)CCCc1ccc(NCc2ccccc2O)cc1`, in [4], the “Peak rhGH” value came to 32.5 ng/mL.
